Test results as given in ChEMBL document CHEMBL1125589, “Verapamil analogues with restricted molecular flexibility” (1991).

Assays:
Cavia porcellus [1] = species on record: Cavia porcellus; test: Compound was tested in vitro for chronotropic activity on isolated atria preparations of guinea pig.; assay type: functional
Cavia porcellus [2] = species on record: Cavia porcellus; test: Percent inhibition of [Ca2+] induced contraction on K+ depolarized guinea pig aortic strips at […] concentration; assay type: functional, Aorta
Summary of the method: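 Guinea pig aortic strips were depolarized with K+, and contraction was induced with Ca2+. Percent inhibition of that contraction was measured with the test agent at 5·10^-4 M. Results are given as means ± SEM, n = 5-6.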

Cavia porcellus [3] = species on record: Cavia porcellus; test: Compound was tested in vitro for ionotropic activity on isolated atria preparations of guinea pig.; assay type: functional
Cavia porcellus [4] = species on record: Cavia porcellus; test: Compound was tested in vitro for ionotropic activity on isolated atria preparations of guinea pig at 10E-6 M concentration; assay type: functional
Cavia porcellus [5] = species on record: Cavia porcellus; test: Compound was tested in vitro for chronotropic activity on isolated atria preparations of guinea pig at 10E-6 M concentration; assay type: functional
Summary of the method: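 Chronotropic effect was measured on spontaneously beating isolated guinea pig right atria, with the test agent at 10^-6 M.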

| SMILES | Negative chronotropic activity (Cavia porcellus [1]) [%] | Ca2+ antagonistic activity (Cavia porcellus [2]) [%] | Negative ionotropic activity (Cavia porcellus [3]) [%] | Negative ionotropic activity (Cavia porcellus [4]) [%] | Negative chronotropic activity (Cavia porcellus [5]) [%] |
| --- | --- | --- | --- | --- | --- |
| COc1ccc(CCN(C)[C@H]2CC[C@@](C#N)(c3ccc(OC)c(OC)c3)CC2)cc1OC | 67 | 66 | 56 |  |  |
| COc1ccc(CCN(C)[C@H]2CC[C@](C#N)(c3ccc(OC)c(OC)c3)CC2)cc1OC | 65 | 59 | 52 |  |  |
| COc1ccc(CCN(C)CCCC(C#N)(c2ccc(OC)c(OC)c2)C(C)C)cc1OC (centres undefined) [VERAPAMIL] |  | 79 |  | 60 | 94 |
